Experimental data from ChEMBL document CHEMBL4513216, “Probing the Open Global Health Chemical Diversity Library for Multistage-Active Starting Points for Next-Generation Antimalarials” (ACS Infect Dis, 2020).

Experiment: Toxicity liver stage against HepG2, at 10uM
Assay type: cell-based
Parameters: test concentration 10 uM, cell line HepG2-A16-CD81EGFP
Details: human, HepG2-A16-CD81EGFP cells; read-out: INHIBITION
Procedure, shortened: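 Uninfected HepG2-A16-CD81EGFP cells, 3 × 10^3 per well, 1536-well, plated on prespotted compound at 10 μM final, parasite-free screening media added to match infected plates; puromycin 10 μM positive, DMSO 0.5% negative; run in parallel with 48 h PbLuc assay at 37 °C, 5% CO2; viability by CellTiter-Glo luminescence, normalized to controls.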

Compound	cytotoxicity at 10 µM
CC(=O)N1CCC(N[C@@H]2CO[C@H](CNC(=O)C3CCCC3)[C@H]2O)CC1	-2.17%
O=C1CO[C@H]2CN(C3CCOCC3)C[C@H]2N1Cc1ccccn1	0.566%
Nc1nnc(SCc2cc(=O)n3c4c(sc3n2)CCCC4)[nH]1	-4.19%
O=C1CN(C(=O)c2ccc(F)cc2)CC(O)CN1Cc1cccs1 (stereo not drawn)	-67.7%
COC1CCN(C(=O)C2CCCC2)CC(=O)N(C)c2ccccc21 (stereo not drawn)	-8.88%
CC(=O)Nc1ccc(Oc2ccc3c(c2)OCO3)nc1	-8.6%
O=c1cc2c(nn1CN1CCC(c3ccccc3)CC1)CCC2	-8.49%
Cc1cc(=O)n2c(n1)SCC2CC(=O)NCc1cc(-c2ccco2)on1 (stereo not drawn)	-15.6%
Cn1cc(S(=O)(=O)NCC2CCN(C(=O)Oc3ccccc3)CC2)cn1	-8.36%
COc1ccc(C[C@H]2CN(C(=O)CS(C)(=O)=O)CC[C@H]2OC)cc1	2.64%
CN1C[C@H](COCC2CC2)[C@H]2CCN(Cc3ccco3)CC[C@H]2C1=O	-4.84%
CC(C)n1c(C(=O)N2CCCC2)nc2c1CCN(c1ncccn1)C2	-6.72%
CC(=O)N1CCC(c2cc3c(ncn3C)c(-c3cnn(C)c3)n2)CC1	0.472%
CN(C)C(=O)COCC1C[C@@H]2OCCN(Cc3ccco3)[C@H]2C1 (stereo partly drawn)	11.9%
CCc1noc(-c2ccc(SCC(=O)O)nc2)n1	-10.9%
CC(=O)N1CCC2(CC1)CC(Oc1ccccc1)CO2 (stereo not drawn)	-8.77%
O=C(NCc1ccnc(C2CCCOC2)n1)c1cccs1 (stereo not drawn)	0.44%
c1ccc(CN2CCCC(c3nccnc3-n3ccnc3)C2)cc1 (stereo not drawn)	-4.56%
Cc1ccc(-c2nnc(SCC(=O)O)n2-c2ccc(C)cc2)cc1	-3.53%
CC(=O)N1CCC(Cc2cnc(-c3c(C)nn(C)c3C)cn2)C1 (stereo not drawn)	-7.31%
CCN(CC)CCNc1ncc(-c2cc(C)no2)c(-c2ccoc2C)n1	-4.94%
CC1c2cc(F)ccc2CCN1C(=O)c1[nH]c(=O)[nH]c(=O)c1N (stereo not drawn)	7.78%

Compound	cytotoxicity at 10 µM
CN(Cc1ccc(C#N)cc1)C(=O)c1ccn(C)c(=O)c1	-2.81%
Cc1ccccc1CC(=O)NCCNc1nccc(C(F)(F)F)n1	7.64%
CN(C)C(=O)c1cccc(Nc2cnn(C)c2)c1	5.42%
COc1ccc(Cl)cc1NCC(=O)N(Cc1ccncc1)C1CC1	13.7%
CN(Cc1ccco1)C(=O)CN1C(=O)c2ccccc2C1=O	-2.96%
CC(C)c1noc(CN2CCN(C(=O)OC(C)(C)C)C(C)C2)n1 (stereo not drawn)	2.24%
COCC(=O)Nc1cc(S(=O)(=O)C(F)(F)F)ccc1OC	17.3%
Cn1cc(C#N)cc1C(=O)Nc1ccc(CN2CCOCC2)cn1	-6.68%
CC(NC(=O)CCc1nc(-c2nnc[nH]2)no1)c1ccc(F)cc1F (stereo not drawn)	-2.05%
CC(C)COC(=O)N1CCCN(C(=O)c2ccnc(N(C)C)c2)CC1	-15.1%
Cc1cc(S(=O)(=O)N2CCCc3cc(F)c(F)cc32)sc1C(=O)O	-11.9%
CCc1nc(CN2CCCC(N(C)CCn3cccn3)C2)no1 (stereo not drawn)	-11.5%
CC(CN1CCCC1=O)NC(=O)c1ccc(C(F)(F)F)[nH]c1=O (stereo not drawn)	-4.48%
COC(C)(C)CNC(=O)N1CCC(n2ccc(C(F)(F)F)n2)CC1	-2.41%
Cc1ccc(-c2ccc(C(=O)NCCC(=O)N(C)C)c(F)c2)cc1	-0.0916%
NC(=O)C(CNC(=O)CCc1ccccc1)Cc1ccc(F)cc1 (stereo not drawn)	6.62%
CCn1ccnc1CN1CCN(Cc2cccnc2)CC1C (stereo not drawn)	-0.191%
COc1ccc(NC(C)c2ccc(C#N)cc2)cc1N1CCCC1=O (stereo not drawn)	-7.43%
CC(C)(C)c1csc(C2CCCCN2C(=O)CCn2cncn2)n1 (stereo not drawn)	-4.34%
Cc1n[nH]c(C2CN(C(=O)c3cc(C)sc3C)CCO2)n1 (stereo not drawn)	3.35%
C[S+]([O-])c1ccc(NC(=O)Cc2cccnc2)cc1F (stereo not drawn)	-4.26%
CCc1nsc(N2CCCN(C(=O)c3ccc(OC)cc3)CC2)n1	4.05%

Compound	cytotoxicity at 10 µM
O=C(NCCn1ccnc1)NCc1ccc(N2CCCCCC2)nc1	19%
CC(=O)N(Cc1noc(C)n1)C1CCN(CC2(O)CCCCC2)C1 (stereo not drawn)	5.69%
CN(CC(C)(C)C)S(=O)(=O)c1ccc(C(F)(F)F)nc1	3.24%
Cc1cc2n(n1)CC(CNCc1cnn(C)c1)CN2 (stereo not drawn)	5.25%
Cc1cc(CN(C)C(=O)C2CCCN(C(=O)c3ccc(Cl)cc3)C2)no1 (stereo not drawn)	-15.6%
COCCN1CCc2ncnc(N(C)C)c2CC1	-0.025%
CC(C)N(C)Cc1cc(=O)n2c(n1)CN(C(=O)c1cnccn1)CCC2	-3.02%
Cc1cc(C(=O)N2CC[C@@H]3CN(c4ncccn4)CCO[C@@H]3C2)c(C)o1	3.52%
Cn1nnc2c1CCN(Cc1ccccc1)C2COCC1CC1 (stereo not drawn)	3.24%
O=C(C1CCOC1)N1C[C@H]2CN(Cc3ccccn3)C[C@H]2C1 (stereo partly drawn)	1.03%
c1cc(-c2n[nH]cc2-c2ccnc(N3CCCC3)n2)ccn1	-0.779%
CCC[C@H]1CN(c2cncc(C(=O)N(C)C)n2)C[C@@H]1N(C)C	-7.83%
CCN1CCN(C(=O)c2cc(C(F)(F)F)n[nH]2)[C@H]2CS(=O)(=O)C[C@H]21	-3.77%
COC1CCN(C(=O)Cn2ncc(N3CCCCC3)cc2=O)C1 (stereo not drawn)	-2.69%
O=C(CCc1cc2n(n1)CCN(Cc1ccncc1)C2)N1CCCC1	-7.97%
Cc1cc(-c2nc(-c3c(C)ncc4c3CCNC4)no2)nc(C)n1	4.43%
NCC1CN(C(=O)Cn2ncc(N3CCCCC3)cc2=O)CCO1 (stereo not drawn)	-8.27%
CCCc1nc(C)c(CN2CC3(CCOC3)CCC2=O)s1 (stereo not drawn)	-10.5%
Cc1nc(C2CCNCC2)cc(N(C)Cc2cc3cc(F)ccc3[nH]2)n1	-10.7%
Cn1cc(C2=CCN(CCC(=O)NCc3ccc(Cl)cc3)CC2)cn1	-1.77%
Cc1nc(CN)cc(NCc2ccccc2-n2cncn2)n1	1.88%
O=S1(=O)C[C@@H]2[C@H](C1)N(Cc1cc(F)cc(F)c1)CCN2CCO	-2.61%

Compound	cytotoxicity at 10 µM
CCc1oc(C(=O)N[C@@H]2c3ccccc3C[C@@H]2O)cc1CN1CCCC1	-5.65%
CC(C1CCN(Cc2ccc(OC(F)F)cc2)CC1)N1CCOCC1 (stereo not drawn)	-2.38%
COc1cc(NC2CCS(=O)(=O)C2)ncn1 (stereo not drawn)	7.53%
CSc1ccccc1C(C(=O)O)N1CCN(Cc2ccccn2)CC1 (stereo not drawn)	-36.2%
Cc1nc(CN2CCCC(CCc3ccc(F)cc3F)C2)c[nH]1 (stereo not drawn)	-9.67%
CC(CN1CCOCC1)NCC1CCN(c2cnn(C)c(=O)c2)CC1 (stereo not drawn)	-9.93%
CSCCCN1CCn2nc(CNC(C)=O)cc2C1	-13.6%
CC(C)c1cc(N2CCC(CCC(=O)NC3CC3)CC2)n2nccc2n1	-9.12%
N#Cc1c(SCCN2CCOCC2)sc2c(O)cc(O)nc12	-7.5%
CCn1cc(-c2cc(C(F)F)n3nc(CCC(=O)O)nc3n2)cn1	-2.78%
CC(=O)N1CCCCC1c1nc2c(c(N3CCCCC3)n1)CN(C)CC2 (stereo not drawn)	-0.0788%
Cc1cncc(C2CCCN(C(=O)c3ccc(C)[nH]c3=O)C2)n1 (stereo not drawn)	5.37%
CC(C)c1nnc(CN2CCCC(c3cc(C(N)=O)[nH]n3)C2)o1 (stereo not drawn)	-29.7%
c1ccc(COc2cccc(CNC3CCc4ncnn4C3)c2)cc1 (stereo not drawn)	-13.7%
OCCn1nccc1C1CCN(Cc2nc(C3CC3)no2)CC1	-11.7%
Cc1nccc(CNC(=O)N(CCCO)C2CCc3ccccc32)n1 (stereo not drawn)	-27.3%
CCCN1CCN(CC(O)c2ccc(OC(F)(F)F)cc2)CC1 (stereo not drawn)	-20.5%
Cc1cn2c(n1)CCC(NC(=O)CCn1cncn1)C2 (stereo not drawn)	-5.72%
CC(C)(C)NC(=O)NC(=O)CNC(C)(C)c1ccc2c(c1)OCCO2	-8.72%
Cc1ccc(CN(C)CC(=O)NC2(C)CCS(=O)(=O)C2)cc1 (stereo not drawn)	5.05%
Cc1nc(CNC(=O)NCCc2ccc(N(C)C)cc2)cs1	-11.6%
Cc1csc(C2CCCN(C(=O)c3cnc[nH]3)C2)n1 (stereo not drawn)	-10.7%

Compound	cytotoxicity at 10 µM
CC(C)c1nc2n(n1)CC(NCc1nnc(-c3ccco3)o1)CC2 (stereo not drawn)	-9.78%
CC(C)c1nc2c(n1C)CCN(CC(=O)Nc1ccc(Cl)cn1)C2	0.241%
CC(CNC(=O)Nc1cn[nH]c1)N1CCc2ccccc2C1 (stereo not drawn)	-0.289%
CCc1noc(C)c1C(=O)N(C)Cc1ncc(C)c(OC)c1C	-1.06%
CN1CCN(C(=O)CC2CCN(CCc3ccccn3)CC2)CC1	-2.89%
CCn1nc(C(=O)N2CCCC(n3cncn3)C2)ccc1=O (stereo not drawn)	-3.3%
CCOC(=O)[C@]12CCCN(Cc3cccs3)C[C@H]1CN(CCOC)C2	5.13%
Fc1ccc(N2CCC3(CC2)CC(OCc2cccnc2)CO3)cc1 (stereo not drawn)	9.81%
c1csc(CN2Cc3nc(CN4CCCC4)oc3C2)c1	4.59%
COCCCN1CCCC12CCN(Cc1cccnc1OC)CC2	11.8%
Cn1ccnc1CN1CCC2(CC(=O)N(c3cncnc3)C2)C1 (stereo not drawn)	-0.799%
COCC(=O)N1CC[C@@H]2O[C@H](COCc3ccncc3)CC[C@@H]21	2.6%
CS(=O)(=O)N1C[C@H]2CCCN(Cc3nccs3)[C@H]2C1	-1.65%
CCN(C)c1ncc2c(c1C(=O)O)CCN(C1CCOC1)C2 (stereo not drawn)	11.5%
O=C1CC(c2ccncc2)C2(CCN(C(=O)c3ccc[nH]3)CC2)N1 (stereo not drawn)	3.78%
CCc1cnc(N2CC[C@H]3[C@@H]2CCC(=O)N3c2ccccc2)nc1	-6.18%
COCC1Cn2nnc(-c3cnn(C)c3)c2CN1Cc1ccsc1 (stereo not drawn)	2.11%
COCCN1C(=O)C[C@H]2[C@H]1CCN2Cc1cccc(C#N)c1	2.55%
c1c(CN2CCCC2)nc2n1CCNC2	9.94%
Cc1nc(C)c(CNCC2(COc3cccnc3)C[C@@H](O)[C@@H](O)C2)s1 (stereo partly drawn)	-1.36%
